Results taken from ChEMBL document CHEMBL5614452, “Synthesis and Optimization of Small Molecule Inhibitors of Prostate Specific Antigen” (ACS Med Chem Lett, 2024).
Values after ≈ are worked out from the molar mass of the structure shown. Each block holds one compound with its values, some of them ahead of it. Active and inactive are the calls of the source. The calls are words filed in the database; no cut-off is given here.

Experiments:
[1] = molecular target: T1, Prostate-specific antigen (Homo sapiens, UniProt P07288); test: Inhibition of recombinant human semen PSA using Mu-HSSKLQAMC as substrate preincubated for 15 mins followed by substrate addition by fluorescence based assay
T1 sequence (P07288 whole entry): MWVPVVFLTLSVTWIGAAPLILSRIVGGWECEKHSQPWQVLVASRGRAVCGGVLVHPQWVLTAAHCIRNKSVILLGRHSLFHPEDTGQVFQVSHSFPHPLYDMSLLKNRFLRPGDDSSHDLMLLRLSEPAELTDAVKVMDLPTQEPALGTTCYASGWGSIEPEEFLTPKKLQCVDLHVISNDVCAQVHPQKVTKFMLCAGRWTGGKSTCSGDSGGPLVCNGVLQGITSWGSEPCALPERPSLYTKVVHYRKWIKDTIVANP

[2] = Stability in DMEM/F-12 medium assessed as compound remaining at 10 uM after 24 hrs by LC-MS/MS analysis; assay type: physicochemical
In short: (§1)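 Compound incubated in DMEM/F12 medium at 37 °C and sampled at 0, 8 and 24 h. Stability reported as percent of compound remaining.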

[3] = Stability in DMEM/F-12 medium assessed as compound remaining at 10 uM after 8 hrs by LC-MS/MS analysis; assay type: physicochemical; details: read-out: Stability; in short: as §1
[4] = molecular target: T2, Prostate-specific antigen (Homo sapiens) (UniProt P07288); test: Inhibition of recombinant human semen PSA at 0.000001 to 500 uM using Mu-HSSKLQAMC as substrate preincubated for 15 mins followed by substrate addition by fluorescence based assay; assay type: single protein; details: dose lower 1e-06 µM, dose upper 500.0 µM
T2 sequence (whole entry): T1 sequence (P07288 whole entry)
In short: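 PSA inhibition in a biochemical assay. Compounds tested at 100 nM, 1 μM, 10 μM, 100 μM and 500 μM, plus a lower picomolar-level concentration. Compounds with no inhibition across this range were scored not active.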

[5] = Aqueous solubility of compound incubated for 1 hr by HPLC analysis; assay type: physicochemical
[6] = Inhibition of alpha-chymotrypsin (unknown origin) using N-Benzoyl-L-tyrosine ethyl ester as substrate preincubated for 5 mins followed by substrate addition and measured every 1 min for 10 mins by microplate reader assay; design: species or system Homo sapiens
In short: (§2)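 Protease inhibition measured in biochemical enzyme assays, with the result reported as Ki.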

[7] = molecular target: Prothrombin (Homo sapiens, UniProt P00734); test: Inhibition of thrombin (unknown origin) by fluorescence based assay; in short: as §2
[8] = Drug uptake in human HepG2 cells assessed as intracellular concentration per 10^9 cells at 10 uM incubated for 2 hrs by UHPLC-TSQ analysis; assay type: ADME, cell-based; details: hepg2, 2 h
In short: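 HepG2 cells exposed to compound. Intracellular amount expressed as nmol per 10^9 cells, n = 4.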

[9] = molecular target: T3, Neutrophil elastase (Homo sapiens, UniProt P08246); test: Inhibition of neutrophil elastase (unknown origin) using 7-amino-4-trifluoromethyl-coumarin based peptide as substrate measured for 1 hr by fluorescence based microplate reader assay; in short: as §2
T3 sequence (P08246 whole entry): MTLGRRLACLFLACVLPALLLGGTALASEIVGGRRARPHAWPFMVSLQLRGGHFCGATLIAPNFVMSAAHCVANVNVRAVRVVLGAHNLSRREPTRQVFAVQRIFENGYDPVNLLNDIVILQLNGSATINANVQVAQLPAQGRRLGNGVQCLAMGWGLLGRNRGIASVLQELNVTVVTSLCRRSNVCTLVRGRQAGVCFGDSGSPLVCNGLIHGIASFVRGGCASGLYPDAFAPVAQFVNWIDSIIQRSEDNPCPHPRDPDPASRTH

[10] = Cytotoxicity against human Ect1/E6E7 cells incubated for 1 to 3 hrs by MTT assay; assay type: toxicity, cell-based; details: time 1-3 hrs
In short: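 Ect1/E6E7 human ectocervical cells exposed to compound for 1 or 3 h, with viability read by MTT assay. Nonoxynol-9 served as the positive cytotoxic control.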

Ki [1]: 367 µM
Structure (SMILES): COc1ccc(-c2cc(N)n(C(=O)c3cc(OC)c(OC)c(OC)c3)n2)cn1

solubility at 1 h [5]: 27 µM (≈ 9.03 µg/mL)
Ki [6]: 2.74 µM
Ki [7]: 0.411 µM
Drug uptake [8]: 3.41 nmol
Stability [2]: Unstable
Ki [9]: 1180 µM
remaining at 8 h, 10 µM [3]: ~47%
Structure (SMILES): COc1ccc(-c2cc(N)n(C(=O)c3ccc4[nH]cnc4c3)n2)cn1
Activity [10]: Non-Toxic

inhibition [4]: inactive
Structure (SMILES): COc1ccc(-c2cc(N(C)C)n(C(=O)c3ccc(OC)c(OC)c3)n2)cn1

The remaining lines, values behind:

Structure (SMILES): COc1ccc(C(=O)n2nc(-c3ccncc3)cc2N)cc1OC
Ki [1]: 104 µM

Structure (SMILES): COc1ccc(CC(=O)n2nc(-c3cccnc3)nc2N)cc1OC
Ki [1]: 308 µM

Structure (SMILES): COc1ccc(C(=O)n2nc(-c3cccnc3)nc2N)cc1OC
Stability [2]: Unstable
remaining at 8 h, 10 µM [3]: ~4%

Structure (SMILES): COc1ccc(Cn2nc(-c3cccnc3)nc2N)cc1OC
inhibition [4]: inactive

Structure (SMILES): CNc1cc(-c2ccc(OC)nc2)nn1C(=O)c1ccc(OC)c(OC)c1
inhibition [4]: inactive

Structure (SMILES): Nc1n[nH]c(-c2cccnc2)n1
inhibition [4]: inactive

Structure (SMILES): COc1cncc(-c2cc(N)n(C(=O)c3ccc(OC)c(OC)c3)n2)c1
inhibition [4]: inactive
